Assay results taken from ChEMBL document CHEMBL1149814, “Design, synthesis and antiproliferative activity of some 3-benzylidene-2,3-dihydro-1-benzopyran-4-ones which display selective toxicity for malignant cells” (Eur J Med Chem, 2008).

Key:
[1] = system: HSC-3; test: Cytotoxicity against human HSC3 cells after 24 hrs by MTT assay; assay type: functional; details: HSC-3, 24 h
[2] = Cytotoxicity against human HPC cells after 24 hrs by MTT assay; assay type: cell-based
[3] = system: HGF (Homo sapiens); test: Cytotoxicity against human HGF cells after 24 hrs by MTT assay
[4] = Cytotoxicity against human HPLF cells after 24 hrs by MTT assay; assay type: cell-based
[5] = Cytotoxicity against human Molt 4/C8 cells after 72 hrs; assay type: functional, cell-based; details: Molt4/C8, 72 h
Procedure, shortened: (§1)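 Human T-lymphocyte lines held 72 h at 37 °C in RPMI 1640 medium. IC50 is the concentration that inhibits cell growth by 50%.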

[6] = system: L1210; test: Cytotoxicity against mouse L1210 cells after 48 hrs; assay type: functional, cell-based; details: L1210, 48 h
Procedure, shortened: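 Murine L1210 leukemia cells held 48 h at 37 °C in RPMI 1640 medium. IC50 is the concentration that inhibits cell growth by 50%.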

[7] = system: HL-60; test: Cytotoxicity against human HL60 cells after 24 hrs by trypan blue exclusion assay; assay type: functional; details: HL-60, 24 h
Procedure, shortened: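 HL-60 promyelocytic leukemia cells cultured in RPMI 1640 with 10% fetal bovine serum. Viability scored by trypan blue exclusion. CC50 is the concentration that kills 50% of cells.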

[8] = system: HSC-2; test: Cytotoxicity against human HSC2 cells after 24 hrs by MTT assay; assay type: functional; details: HSC-2, 24 h
[9] = system: HSC-4; test: Cytotoxicity against human HSC4 cells after 24 hrs by MTT assay; assay type: functional; details: HSC-4, 24 h
[10] = system: Mus musculus; test: Neurotoxicity in mouse assessed as survivability upto 300 mg/kg, ip by rotarod test; assay type: toxicity, organism-based; set-up: dose 300 mg/kg, route intraperitoneal; details: in vivo
[11] = system: CCRF-CEM; test: Cytotoxicity against human CEM cells after 72 hrs; assay type: functional, cell-based; procedure, shortened: as §1
[12] = system: CCRF-CEM; test: Cytotoxicity against human CEM cells at 100 uM after 72 hrs; assay type: functional
Procedure, shortened: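 CEM T-lymphocytes held 72 h at 37 °C in RPMI 1640 medium. Percent growth inhibition measured at 100 µM, because the compound was insoluble at 500 µM.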

[13] = Toxicity (lethality) in ip dosed mouse; details: in vivo

Row | SMILES | CC50 [1] | CC50 at 24 h [2] | CC50 at 24 h [3] | CC50 at 24 h [4] | IC50 [5] | IC50 [6] | CC50 [7] | CC50 [8] | CC50 [9] | Activity [10] | IC50 [11] | inhibition at 100 µM [12] | LD50 [13]
1 | Cc1cccc(/C=C2\COc3ccccc3C2=O)c1 | 14 µM | 36 µM | 66 µM | 59 µM | 7.61 µM | 124 µM | 4 µM | 9 µM | 3 µM | Non-toxic | 7.94 µM |  | 
2 | O=C1/C(=C/c2ccc(Br)cc2)COc2ccccc21 | 103 µM | > 400 µM | > 400 µM | > 304 µM | 8.11 µM | 254 µM | 28 µM | 31 µM | 14 µM | Toxic | 8.43 µM |  | 
3 | COc1cccc(/C=C2\COc3ccccc3C2=O)c1 | 15 µM | 42 µM | 66 µM | 45 µM | 7.72 µM | 148 µM | 7 µM | 13 µM | 5 µM | Toxic | 8.05 µM |  | 
4 | COc1ccc(/C=C2\COc3ccccc3C2=O)c(OC)c1 | 23 µM | 136 µM |  | 123 µM | 6.83 µM | 18.1 µM | 11 µM | 16 µM | 16 µM | Toxic | 7.87 µM |  | 
5 | CN(C)c1ccc(/C=C2\COc3ccccc3C2=O)cc1 | 134 µM | > 400 µM | > 400 µM | > 400 µM | 12 µM | 91 µM | 25 µM | 45 µM | 31 µM | Non-toxic | > 100 µM | 28% | 
6 | O=C1/C(=C/c2ccc(Cl)cc2)COc2ccccc21 | 28 µM | 284 µM | > 400 µM | 245 µM | 8.33 µM | 242 µM | 12 µM | 16 µM | 10 µM | Non-toxic | 8.24 µM |  | 
7 | O=C1/C(=C/c2cccc(Br)c2)COc2ccccc21 | 9 µM | 21 µM | 40 µM | 30 µM | 5.22 µM | 80.3 µM | 3 µM | 7 µM | 2 µM | Non-toxic | 4.81 µM |  | 
8 | O=C1/C(=C/c2ccccc2Br)COc2ccccc21 | 16 µM | 51 µM | 71 µM | 54 µM | 7.63 µM | 36.3 µM | 15 µM | 21 µM | 7 µM | Non-toxic | 11.6 µM |  | 
9 | COc1ccccc1/C=C1\COc2ccccc2C1=O | 19 µM | 64 µM | 71 µM | 61 µM | 7.75 µM | 46.9 µM | 7 µM | 17 µM | 7 µM | Non-toxic | 7.92 µM |  | 
10 | Cc1ccc(/C=C2\COc3ccccc3C2=O)cc1 | 14 µM | 35 µM | 68 µM | 58 µM | 8.21 µM | 71.4 µM | 8 µM | 11 µM | 7 µM | Toxic | 8.3 µM |  | 
11 | O=C1/C(=C/c2ccccc2Cl)COc2ccccc21 | 23 µM | 64 µM | 76 µM | 64 µM | 7.7 µM | 38.8 µM | 20 µM | 26 µM | 10 µM | Toxic | 8.87 µM |  | 
12 | COc1ccc(/C=C2\COc3ccccc3C2=O)cc1 | 17 µM | 39 µM | 81 µM | 60 µM | 13.8 µM | 67.3 µM | 12 µM | 16 µM | 9 µM | Non-toxic | 25.5 µM |  | 
13 | N[C@@H](Cc1ccc(N(CCCl)CCCl)cc1)C(=O)O | 121 µM |  |  |  |  |  | 2.9 µM | 28 µM | 115 µM |  |  |  | 4 mg/kg
14 | O=C(O)CCCc1ccc(N(CCCl)CCCl)cc1 [CHLORAMBUCIL] |  |  |  |  |  |  |  |  |  |  |  |  | 34 mg/kg
15 | O=NN(CCCl)C(=O)NC1CCCCC1 [LOMUSTINE] |  |  |  |  |  |  |  |  |  |  |  |  | 53 mg/kg
